We go through 20 compounds from ChEMBL document CHEMBL3804800, “(E)-3-Heteroarylidenechroman-4-ones as potent and selective monoamine oxidase-B inhibitors” (Eur J Med Chem, 2016).

Some results are limits rather than exact numbers.

The target in data set [1] is T1, Amine oxidase [flavin-containing] B (Homo sapiens, UniProt P27338).
T1 sequence (P27338 whole entry): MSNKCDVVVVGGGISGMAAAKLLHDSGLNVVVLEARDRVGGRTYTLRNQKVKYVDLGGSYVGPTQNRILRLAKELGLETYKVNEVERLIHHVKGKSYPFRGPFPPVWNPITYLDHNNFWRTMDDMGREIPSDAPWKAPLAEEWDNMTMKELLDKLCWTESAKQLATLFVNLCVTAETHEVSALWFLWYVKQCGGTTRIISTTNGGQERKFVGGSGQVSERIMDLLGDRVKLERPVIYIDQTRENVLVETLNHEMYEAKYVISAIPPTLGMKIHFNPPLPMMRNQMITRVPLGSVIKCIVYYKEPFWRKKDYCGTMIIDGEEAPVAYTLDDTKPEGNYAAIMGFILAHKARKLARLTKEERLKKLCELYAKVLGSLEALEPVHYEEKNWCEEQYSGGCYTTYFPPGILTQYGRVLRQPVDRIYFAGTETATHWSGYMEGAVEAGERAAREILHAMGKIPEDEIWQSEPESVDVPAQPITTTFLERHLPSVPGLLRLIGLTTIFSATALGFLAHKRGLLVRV
Briefly: biochemical. Type of data set: cell-based, BTI-TN-5B1-4.

In data set [2] the target is T2, Amine oxidase [flavin-containing] A (Homo sapiens, UniProt P21397).
T2 sequence (P21397 whole entry): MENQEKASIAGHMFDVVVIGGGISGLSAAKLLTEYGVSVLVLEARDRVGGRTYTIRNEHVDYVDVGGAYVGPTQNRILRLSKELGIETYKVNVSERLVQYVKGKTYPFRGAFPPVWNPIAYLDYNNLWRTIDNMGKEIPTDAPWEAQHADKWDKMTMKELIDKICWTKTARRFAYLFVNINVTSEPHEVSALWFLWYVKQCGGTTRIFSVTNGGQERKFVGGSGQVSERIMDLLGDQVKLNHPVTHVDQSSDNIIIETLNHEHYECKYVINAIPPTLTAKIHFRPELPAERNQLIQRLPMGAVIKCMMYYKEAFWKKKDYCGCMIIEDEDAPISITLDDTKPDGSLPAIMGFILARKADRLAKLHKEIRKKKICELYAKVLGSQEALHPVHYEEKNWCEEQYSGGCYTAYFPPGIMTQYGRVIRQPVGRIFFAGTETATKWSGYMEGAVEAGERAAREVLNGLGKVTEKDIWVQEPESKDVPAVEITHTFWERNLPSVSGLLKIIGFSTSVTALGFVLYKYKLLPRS
Briefly: Inhibition of human recombinant microsomal MAO-A expressed in baculovirus infected BTI-TN-5B1-4 cells using p-tyramine as substrate assessed as reduction in H2O2 production at 100 uM preincubated for 15 mins followed by substrate addition measured for 15 mins Amplex red dye based fluorimetric method relative to control. To be noted: for inhibition at 100 µM: BTI-TN-5B1-4, human, 0.25 h; for inhibition (INH): human, bti-tn-5b1-4, 0.25 h, 100 µM. In short, it runs like this: (§1)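 Microsomal hMAO-A or hMAO-B from baculovirus-infected BTI-TN-5B1-4 insect cells. Activity read as H2O2 formed from p-tyramine, detected by Amplex Red resorufin fluorescence. Test compounds were checked for direct reaction with Amplex Red. Highest concentration tested was 100 μM for some compounds and 1 mM for others. Mean ± S.E.M. from five experiments.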

Data set [3] can be described thus: Selectivity index, ratio of IC50 for human recombinant microsomal MAO-A expressed in baculovirus infected BTI-TN-5B1-4 cells to IC50 for human recombinant microsomal MAO-B expressed in baculovirus infected BTI-TN-5B1-4 cells.
In data set [4] the target is T1, Amine oxidase [flavin-containing] B. Briefly: Reversible inhibition of human recombinant microsomal MAO-B expressed in baculovirus infected BTI-TN-5B1-4 cells at 10 times IC50 using p-tyramine as substrate assessed as reduction in H2O2 production preincubated for 30 mins followed by substrate addition for 15 mins followed by compound dilution by Amplex red dye based fluorimetric method. As to conditions: bti-tn-5b1-4, 0.25 h; call rule not given here. In short, it runs like this: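 Dilution method. […] The mixture was then diluted 100-fold into buffer containing Amplex Red, horseradish peroxidase and p-tyramine, and the reaction was monitored for 15 min. Slope was compared with a control preincubated and diluted without inhibitor.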

Data set [5] has the same target. Briefly: Inhibition of human recombinant microsomal MAO-B expressed in baculovirus infected BTI-TN-5B1-4 cells using p-tyramine as substrate assessed as reduction in H2O2 production at 1 mM preincubated for 15 mins followed by substrate addition measured for 15 mins Amplex red dye based fluorimetric method. As to conditions: bti-tn-5b1-4, 0.25 h, 1000 µM. A digest of the protocol:
as §1

Turning to `O=C1/C(=C/c2ccco2)COc2ccccc21`, the midpoint of inhibition in data set [1], the IC50, lay at 3.77 µM. The inhibition at 100 µM in data set [2] worked out at 40%. For the same compound, the Ratio IC50 in data set [3] was 27.
As for `CN(C)c1ncc(/C=C2\COc3ccccc3C2=O)cn1`, in data set [1], the IC50 turned out to be 0.241 µM. In addition, the “inhibition (INH)” value in data set [2] is given as “Not Active”. In addition, the Ratio IC50 in data set [3] is more than 415.
For the compound `O=C1Nc2ccccc2C1=O` [ISATIN], the “inhibition (INH)” value in data set [2] is given as “Not Active”.
In data set [1], `CN(C)c1ccc(/C=C2\COc3cc(Cl)cc(Cl)c3C2=O)cn1` returned an IC50 of 10.5 µM. In addition, the inhibition at 100 µM in data set [2] came to 40%. Also, the Ratio IC50 in data set [3] was 9.5.
Regarding `CN(C)c1ccc(/C=C2\COc3ccccc3C2=O)cn1`, the IC50 in data set [1] is 0.213 µM. Further, the “inhibition (INH)” value in data set [2] was “Not Active”. In addition, the Ratio IC50 in data set [3] is more than 469.
For the compound `O=C1/C(=C/c2c[nH]cn2)COc2ccccc21`, the IC50 in data set [1] was 20.2 µM. Further, the inhibition at 100 µM in data set [2] was 40%. Besides, the Ratio IC50 in data set [3] stood at 5.
For the compound `CN(C)c1ncc(/C=C2\COc3cc(Cl)cc(Cl)c3C2=O)cn1`, the “inhibition (INH)” value in data set [4] is given as “Active”; in data set [2] it was “Not Active”. The compound also registered an IC50 in data set [1] of 0.0106 µM. Also, in data set [3], the Ratio IC50 was more than 9450.
On to `O=C1/C(=C/c2c[nH]cn2)COc2cc(Cl)cc(Cl)c21`, for which the IC50 in data set [1] was determined as 10.2 µM. In addition, in data set [2], the inhibition at 100 µM worked out at 40%. In data set [3], the Ratio IC50 stood at 9.8.
Consider `Nc1ncc(/C=C2\COc3ccccc3C2=O)cn1`, for which, in data set [1], the IC50 turned out to be 18.3 µM. In data set [2], the “inhibition (INH)” value is listed as “Not Active”. Moreover, the Ratio IC50 in data set [3] is more than 5.5.
`O=C1/C(=C/c2ccsc2)COc2ccccc21` had a half-inhibitory concentration (IC50) in data set [1] of 1.73 µM. In addition, the inhibition at 100 µM in data set [2] was determined as 40%. The Ratio IC50 in data set [3] worked out at 58.
As for `O=C1/C(=C/c2ccccn2)COc2ccccc21`, the IC50 in data set [1] came to 2.94 µM. Further, the “inhibition (INH)” value in data set [2] is recorded as “Not Active”. Also, the Ratio IC50 in data set [3] is more than 34.
For the compound `COc1ccc2c(c1)OC/C(=C\c1c[nH]cn1)C2=O`, in data set [1], the IC50 was determined as 10.6 µM. Also, in data set [2], the inhibition at 100 µM was 40%. Further, in data set [3], the Ratio IC50 was determined as 9.4.
Compound `O=C1/C(=C/c2cccnc2)COc2ccccc21` came in with an IC50 in data set [1] of 8.23 µM. The “inhibition (INH)” value in data set [2] was “Not Active”. Besides, in data set [3], the Ratio IC50 is more than 12.
For `Nc1ccc(/C=C2\COc3ccccc3C2=O)cn1`, in that order: 2.39 µM, “Not Active” and more than 42.
The compound `O=C1/C(=C/c2c[nH]c3ccccc23)COc2ccccc21` showed a half-maximal inhibitory concentration (IC50) in data set [1] of 0.181 µM. Besides, the inhibition at 100 µM in data set [2] is 40%. Also, the Ratio IC50 in data set [3] turned out to be 551.
For `O=C1/C(=C/c2ccc[nH]2)COc2ccccc21`, in that order: 13.8 µM, 40% and 7.3.
Turning to `COc1ccc2c(c1)OC/C(=C\c1cnc(N(C)C)nc1)C2=O`, the IC50 in data set [1] worked out at 10.4 µM. The “inhibition (INH)” value in data set [2] is given as “Not Active”. In data set [3], the Ratio IC50 is more than 9.6.
With `O=C1/C(=C/c2ccncc2)COc2ccccc21`, the IC50 in data set [1] is 12.4 µM. In addition, in data set [2], the “inhibition (INH)” value is reported as “Not Active”. Also, the Ratio IC50 in data set [3] was more than 8.
Regarding `O=C1/C(=C/c2cccs2)COc2ccccc21`, inhibition in data set [1] was half-maximal at 1.13 µM (IC50). Besides, in data set [2], the inhibition at 100 µM is 40%. Moreover, the Ratio IC50 in data set [3] came out at 88.
For the compound `O=C(NCCN1CCOCC1)c1ccc(Cl)cc1` [MOCLOBEMIDE], the “inhibition (INH)” value in data set [5] was “Not Active”.
